Results reported in PubChem BioAssay AID2247 (Johns Hopkins Ion Channel Center, 2010).
Among all 300,000 compounds or so, about 1,200 (0.4%) were called active. This is one part of a sample in which actives are shown more often than they occur.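 The calls were made as follows: active = B-score over 3 SD under the library average, no early fluorescence shift, positive overall ratio signal; inactive = the rest.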

molecular target: Short transient receptor potential channel 4 (Mus musculus) (UniProt Q9QUQ5); assay: inhibitors of mouse TRPC4 channel, primary screen, Fluo4 calcium, HEK293 TRPC4beta/mu-opioid cells (AID 2247); settings: DAMGO-evoked Fluo4 calcium flux, at 10 µM; active compounds read low
Sequence (Q9QUQ5 whole entry, looked up): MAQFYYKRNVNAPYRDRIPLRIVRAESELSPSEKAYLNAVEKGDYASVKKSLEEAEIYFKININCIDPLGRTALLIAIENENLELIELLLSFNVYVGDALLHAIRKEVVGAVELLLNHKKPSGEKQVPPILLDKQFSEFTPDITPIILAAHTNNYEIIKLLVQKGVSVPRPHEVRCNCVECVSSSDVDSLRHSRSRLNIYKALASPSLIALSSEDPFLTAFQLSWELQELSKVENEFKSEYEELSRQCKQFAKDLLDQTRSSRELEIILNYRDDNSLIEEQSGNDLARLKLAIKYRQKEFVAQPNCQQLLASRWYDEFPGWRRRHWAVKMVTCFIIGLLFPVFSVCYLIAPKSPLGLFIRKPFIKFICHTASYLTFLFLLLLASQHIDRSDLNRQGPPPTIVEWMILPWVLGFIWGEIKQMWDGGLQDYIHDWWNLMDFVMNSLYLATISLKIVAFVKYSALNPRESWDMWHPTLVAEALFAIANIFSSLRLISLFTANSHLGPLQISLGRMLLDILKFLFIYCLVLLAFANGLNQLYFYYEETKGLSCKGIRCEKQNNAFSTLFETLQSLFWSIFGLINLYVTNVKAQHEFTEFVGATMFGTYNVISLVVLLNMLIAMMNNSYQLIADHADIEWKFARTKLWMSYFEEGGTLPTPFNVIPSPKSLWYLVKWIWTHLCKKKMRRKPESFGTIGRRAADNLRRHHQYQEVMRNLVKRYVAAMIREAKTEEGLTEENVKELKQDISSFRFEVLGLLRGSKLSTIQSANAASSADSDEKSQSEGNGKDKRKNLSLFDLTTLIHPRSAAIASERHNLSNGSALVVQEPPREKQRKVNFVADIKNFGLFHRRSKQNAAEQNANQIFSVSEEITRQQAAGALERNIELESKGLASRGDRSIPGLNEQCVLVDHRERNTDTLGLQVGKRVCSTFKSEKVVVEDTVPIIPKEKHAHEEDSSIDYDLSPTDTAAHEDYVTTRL
Summary of the method: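 test system = HEK293 cells with stable TRPC4beta plus mu-opioid receptor expression | detection = Fluo4 Ca2+ flux fluorescence | read-out = integrated fluorescence ratio relative to baseline, converted to per-well B score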

SMILES | B-score
Cc1ccc(-c2nn(-c3cccc(F)c3)cc2CNCCc2ccncc2)o1 | inactive
Cn1c(C(=O)N2CCCC(C(=O)NCc3ccccc3)C2)cc2sccc21 (configuration not stated) | inactive
CC(=O)Nc1ccc(NC(=O)C2CCCN2S(=O)(=O)c2cccc(C(F)(F)F)c2)cc1 (configuration not stated) | inactive
Cc1cc(N/N=C/c2ccccc2F)c2ccccc2n1 | -8 (active)
O=C(O)c1ccccc1C(=O)Nc1ccccc1[N+](=O)[O-] | inactive
COc1cc(CN2CCCC(C(=O)c3ccc(SC)cc3)C2)cc(Cl)c1O (configuration not stated) | inactive
CN(C)c1ccc(NC(=O)CN2C3CCCC2CC(NC(=O)c2ccccc2)C3)cc1 (configuration not stated) | -9 (active)
COc1cc(NS(=O)(=O)c2ccc3ccccc3c2)c2ncccc2c1 | -6 (active)
CC(C)Cc1nc(Cl)c(C#N)c2c1CCC2 | inactive
Cc1cc(C)c2cc(CN(Cc3nnnn3Cc3ccc(F)cc3)C3CCCC3)c(=O)[nH]c2c1 | inactive
CN(CC(=O)N1CCN(c2ccccc2)CC1)S(=O)(=O)c1cccs1 | inactive
CCCCCCCCCCOC(=O)Cn1c(COc2cccc(OC)c2)[n+](C)c2ccccc21 | -6 (active)
Cc1nc2ccccc2n1C(=O)N1CCOCC1 | inactive
Cc1ccc(-c2cc(=O)[nH]c(NCc3ccccc3)n2)cc1 | inactive
CCCCCCCCCCOC(=O)Cn1c(COc2ccc(C)cc2)[n+](C)c2ccccc21 | inactive
CCCCN(Cc1ccccc1)C(=O)C1CCN(Cc2sccc2C)CC1 | -6 (active)
CCCC(=O)C1CCN(Cc2ccccc2)CC1 | inactive
CC(C)c1ccc(S(=O)(=O)N2CCC3(CC2)OCCO3)cc1 | inactive
COc1ccc(CN(C)Cc2nc3cc(OC)c(OC)cc3c(=O)[nH]2)c(OC)c1 | inactive
COc1ccccc1NC(=S)NC(=O)C(C)C | inactive
Cn1c(SCC(=O)N2CCCc3ccccc32)nc2ccccc2c1=O | inactive
Cc1ccc(Cn2nnc3c(=O)[nH]c(C4CCN(S(=O)(=O)/C=C/c5ccccc5)CC4)nc32)cc1 | inactive
O=C(O)CCn1cc(/C=C/C(=O)c2ccc(Cl)cc2)c(-c2cccc(Br)c2)n1 | -6 (active)

SMILES | B-score
CC(C)Sc1ncnc2c1cnn2-c1ccccc1 | inactive
Clc1ccc(COn2c(-c3ccc(Cl)cc3Cl)nc3ncccc32)cc1 | -9 (active)
C=C(C)COc1ccc(-c2n[nH]c(C)c2-c2ccccc2OC)c(O)c1 | inactive
O=C(Cn1ncc2c3ccccc3n(Cc3ccccc3)c2c1=O)NCc1ccccn1 | inactive
c1ccc(COc2ccccc2CNCc2cccnc2)cc1 | inactive
COc1ccc(CCN(C)C(=O)C2CCCN(Cc3ccc(OC)c(OC)c3)C2)cc1OC (configuration not stated) | inactive
CCC(C)OC(=O)C(C)Oc1ccc(-c2ccccc2)cc1 (configuration not stated) | inactive
COc1ccc(CCN2C(=O)C(C)=C(C)C2=O)cc1OC | inactive
CC1C(=O)N2CCCc3cc(S(=O)(=O)NCc4ccc(F)cc4)cc1c32 (configuration not stated) | inactive
Cn1ncc(Br)c1C(=O)NC1CCCC1 | inactive
N/C(=N\OC(=O)Nc1ccccc1)c1ccno1 | inactive
Cc1ccc(S(=O)(=O)N2CCC(C)CC2)cc1C(=O)NCc1ccccn1 | inactive
COc1ccc(Cc2nc3ccc(C(=O)NCC4CCOCC4)cc3o2)cc1OC | inactive
Cc1cccc(C2C3=C(CCCC3=O)N=C3c4ccccc4C(=O)C32)c1 (configuration not stated) | inactive
Cc1ccc(CN(C(=O)c2sc3ccccc3c2Cl)C2CCS(=O)(=O)C2)cc1 (configuration not stated) | inactive
O=C(CSc1nc2ccccc2c(=O)n1CCCO)N1CCc2ccccc21 | -7 (active)
CCOc1ccc2nc(N3CCCN(C(=O)Nc4ccccc4C)CC3)c(C#N)cc2c1 | inactive
O=C(CN1CCN(c2ccccc2F)CC1)c1ccc2c(c1)OCO2 | inactive
Cc1cccc2cc(CN(Cc3ccc4c(c3)OCO4)Cc3nnnn3C3CCCC3)c(=O)[nH]c12 | inactive
CCCn1nc(NS(=O)(=O)c2ccc(F)cc2)c2cc3ccccc3nc21 | inactive
CCN(CC)CCN(C(=O)c1cc(Cl)sc1Cl)c1nc2cc3c(cc2s1)OCO3 | inactive
COC(=O)c1sccc1NC(=O)CCC1CCCC1 | inactive
Cc1[nH]n(C)c(=O)c1C(=O)c1c(-c2c(Cl)cccc2Cl)noc1C | -6 (active)

SMILES | B-score
COc1ccc(CNC(=O)[C@@H]2CC=C[C@@H]3CCN(C4CC4)C(=O)[C@@H]32)cc1 | inactive
COc1cc(-c2nnc(NC(=O)C3=COCCO3)o2)cc(OC)c1OC | inactive
Cc1ccnc(N2CCN(C(=O)CSc3nc4ccccc4nc3N3CCCCC3)CC2)c1 | inactive
Cc1ccc(Nc2ccc(C(N)=O)cc2[N+](=O)[O-])cc1 | inactive
CC1CCN(CCCn2c(SCC(=O)NC3CCCC3)nc3ccccc3c2=O)CC1 | inactive
CN(CC(=O)Nc1cccc(F)c1)C(=O)C1=COCCO1 | inactive
COc1ccc(-n2ncc3c(N4CCc5ccccc54)ncnc32)cc1 | -7 (active)
CCn1cc(CN2CCC(n3nccc3NC(=O)CCCc3ccccc3)CC2)c(C)n1 | inactive
Cc1ccc(O)c(CNc2nc3ccccc3[nH]2)c1 | -7 (active)
Cc1ccc2nc(C)cc(N/N=C/c3ccc(F)cc3)c2c1 | inactive
Cc1nn(-c2ccccc2)c2[nH]c(C(F)(F)F)cc(=O)c12 | -7 (active)
COc1ccc(OC)c(C(C)NC(=S)Nc2ccc(S(=O)(=O)Nc3ncccn3)cc2)c1 (configuration not stated) | inactive
N#Cc1c(-c2ccccc2)nc(SCc2cccc(C(F)(F)F)c2)[nH]c1=O | inactive
CCC(O)C1CCN(Cc2cn(-c3ccc(OC)cc3)nc2-c2cccc(F)c2)CC1 (configuration not stated) | -8 (active)
COc1ccc(C(=O)Nc2ccc(-n3nncc3C(C)(C)C)cc2)cc1 | inactive
COc1cccc(CNc2ncc(-c3ccccc3)n2C)c1 | inactive
N#Cc1c(NC(=O)C2CC(Cl)=CCC2C(=O)O)sc2c1CCCCC2 (configuration not stated) | -6 (active)
COc1ccc(NC(=O)CCCC2CCCCC2)c(OC)c1 | inactive
COc1ccccc1CC(=O)Nc1ccc(F)cc1F | inactive
Cc1cc(C(C)(C)C)n2nc(C)c(-c3ccccc3)c2n1 | inactive
COc1cc2ccccc2cc1C(=O)N1CCOCC1 | inactive
